In ChEMBL document CHEMBL1649084, “Novel trisubstituted benzimidazoles, targeting Mtb FtsZ, as a new class of antitubercular agents” (J Med Chem, 2011):
pIC50: −log10 of the molar value. Converted amounts (≈) assume the structure as drawn.

Tests used:
[1] = system: Vero; assay: Cytotoxicity against african green monkey Vero cells after 3 days by Alamar Blue assay; type: cell-based; conditions: chlorocebus sabaeus, 72 h
[2] = system: Mycobacterium tuberculosis; assay: Antimycobacterial activity against Mycobacterium tuberculosis H37Rv NHN382 after 24 hrs by microplate Alamar Blue assay; type: functional
[3] = system: Mycobacterium tuberculosis; assay: Antimycobacterial activity against Mycobacterium tuberculosis H37Rv W210 after 24 hrs by microplate Alamar Blue assay; type: functional
[4] = system: Mycobacterium tuberculosis; assay: Antimycobacterial activity against Mycobacterium tuberculosis H37Rv after 24 hrs by microplate Alamar Blue assay; type: functional
Summary of the method: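 MIC99 by microplate Alamar Blue: DMSO stocks serially diluted 2-fold in 96-well plates; Mtb grown in 7H9 + 10% OADC + 0.05% Tween-80, used at mid-log phase, added to OD600 0.005; 6 days at 37 °C, then AlamarBlue added and a further 24 h at 37 °C; read by colour change; triplicate.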

[5] = target: T1, Cell division protein FtsZ (Mycobacterium tuberculosis, UniProt P9WN95); assay: (§1) Inhibition of Mycobacterium tuberculosis FtsZ polymerization
T1 sequence (P9WN95 whole entry): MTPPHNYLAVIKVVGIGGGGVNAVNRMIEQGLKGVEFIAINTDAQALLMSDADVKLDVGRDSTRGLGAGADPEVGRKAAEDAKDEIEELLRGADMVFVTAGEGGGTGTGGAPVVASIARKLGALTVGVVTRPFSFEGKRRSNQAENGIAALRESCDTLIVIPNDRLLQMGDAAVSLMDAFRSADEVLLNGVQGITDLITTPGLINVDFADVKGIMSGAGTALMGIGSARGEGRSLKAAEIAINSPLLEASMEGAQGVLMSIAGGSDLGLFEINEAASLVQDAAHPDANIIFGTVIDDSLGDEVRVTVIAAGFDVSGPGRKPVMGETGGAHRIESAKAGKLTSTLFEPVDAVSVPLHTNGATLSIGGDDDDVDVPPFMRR
Summary of the method: (§2)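 90° light scattering at 30 °C, excitation/emission 400 nm. Inhibitor at various concentrations preincubated in 50 mM MES, 5 mM MgCl2, 50 mM KCl, pH 6.5 to baseline. Mtb FtsZ (15 μM) then added; polymerization started with 5 mM GTP (20 μL into 1,000 μL final); monitored 30-60 min. DMSO-matched controls.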

[6] = target: T2, Cell division protein FtsZ (Mycobacterium tuberculosis) (UniProt P9WN95); assay: as §1; summary of the method: as §2
T2 sequence (whole entry): T1 sequence (P9WN95 whole entry)

## C=CCCOC(=O)Nc1cc2nc(C3CCCCC3)[nH]c2cc1N(CC)CC
[1]
  Cytotoxic concentration: > 400 µM
[2]
  MIC99: 4.2 µM (≈ 1.62 µg/mL)
[3]
  MIC99: 4.2 µM (≈ 1.62 µg/mL)

## CCOC(=O)Nc1cc(NC(C)=O)c2[nH]c(-c3ccccc3)nc2c1
[1]
  Cytotoxic concentration: > 200 µM
[2]
  MIC99: 2.3 µM (≈ 0.778 µg/mL)
[3]; Mycobacterium tuberculosis, H37Rv W210, 24 h, read-out: MIC99
  MIC99: 4.6 µM (≈ 1.56 µg/mL)

## CCN(CC)c1cc2[nH]c(C3CCCCC3)nc2cc1NC(=O)OCc1ccccc1
[4]
  MIC99: 3.8 µM (≈ 1.6 µg/mL)
[1]
  Cytotoxic concentration: > 400 µM

## O=C(Nc1cc2nc(C3CCCCC3)[nH]c2cc1N1CCCC1)OCc1ccccc1
[1]
  Cytotoxic concentration: > 200 µM
[2]
  MIC99: 3.7 µM (≈ 1.55 µg/mL)
[3]
  MIC99: 3.7 µM (≈ 1.55 µg/mL)

## CCN(CC)c1cc2[nH]c(C3CCCCC3)nc2cc1NC(=O)c1ccccc1
[4]
  MIC99: 7.9 µM (≈ 3.09 µg/mL)
[5]
  pIC50: 5.21
[6]
  Activity: Dose-dependent effect
[1]
  Cytotoxic concentration: > 400 µM

## CCCOC(=O)Nc1cc2nc(C3CCCCC3)[nH]c2cc1N(CC)CC
[4]
  MIC99: 4.3 µM (≈ 1.6 µg/mL)
[1]
  Cytotoxic concentration: > 400 µM

## CCN(CC)c1cc2[nH]c(C3CCCCC3)nc2cc1NC(=O)c1ccc(OC)cc1
[4]
  MIC99: 7.4 µM (≈ 3.11 µg/mL)
[1]
  Cytotoxic concentration: > 400 µM

## CCCCOC(=O)Nc1cc2nc(C3CCCCC3)[nH]c2cc1N(CC)CC
[5]
  pIC50: 5.11
[1]
  Cytotoxic concentration: > 400 µM
[2]; Mycobacterium tuberculosis, H37Rv NHN382, 24 h, read-out: MIC99
  MIC99: 2 µM (≈ 0.773 µg/mL)
[3]
  MIC99: 4 µM (≈ 1.55 µg/mL)

## CCN(CC)c1cc2[nH]c(C3CCCCC3)nc2cc1NC(=O)c1ccc(Cl)cc1
[4]
  MIC99: 14.1 µM (≈ 5.99 µg/mL)
[1]
  Cytotoxic concentration: > 400 µM

## CCN(CC)c1cc2[nH]c(C3CCCCC3)nc2cc1NC(=O)c1ccc(C)cc1
[4]
  MIC99: 15.1 µM (≈ 6.11 µg/mL)
[1]
  Cytotoxic concentration: > 400 µM

## CCCCOC(=O)Nc1cc2nc(C3CCCCC3)[nH]c2cc1N1CCCC1
[1]
  Cytotoxic concentration: > 200 µM
[2]
  MIC99: 1 µM (≈ 0.385 µg/mL)
[3]
  MIC99: 1 µM (≈ 0.385 µg/mL)
